Screening results deposited in PubChem by several laboratories.
In the library only some 2.5% were active in any assay of this set; here they are far more common.
KLK7 zymogen act – activators of human kallikrein-7 zymogen; activation, % at 7 µM; actives 0.9% (n = 370,000); purified proKLK7, EDANS-DABCYL substrate fluorescence; 100% is mature enzyme control, 0% vehicle; P49862;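 active = activation above the mean of all tested compounds plus 3 SD, computed per campaign excluding outliers beyond control limits, cut at about 13% in these data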
Target sequence (P49862 whole entry, looked up): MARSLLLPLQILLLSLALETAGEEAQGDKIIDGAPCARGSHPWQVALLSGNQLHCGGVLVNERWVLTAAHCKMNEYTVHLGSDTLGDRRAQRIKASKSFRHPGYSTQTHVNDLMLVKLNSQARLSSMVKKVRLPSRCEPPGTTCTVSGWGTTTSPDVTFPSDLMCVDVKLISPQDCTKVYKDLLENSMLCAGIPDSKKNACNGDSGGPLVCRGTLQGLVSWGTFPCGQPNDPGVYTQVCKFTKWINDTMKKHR
ADAM10 inh – inhibitors of human ADAM10. recombinant ADAM10, EDANS/DABCYL FRET peptide cleavage, 3 h. inhibition, % at 7 µM. actives 0.62% (n = 370,000). AID 720582;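 active = inhibition above a per-campaign cutoff equal to the mean of compounds falling between control-based bounds plus 3 SD, cut at about 20% in these data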;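 also: 0% = DMSO wells while the 100% control is not disclosed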
NR2E3 ag-1 – agonists of human NR2E3 nuclear receptor; Q9Y5X4; CHO-S Gal4-NCOR/VP16-NR2E3 two-hybrid, luciferase; inhibition of corepressor binding, % at 3.98 µM; actives 0.35% (n = 360,000); AID 602229;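 active = inhibition above the mean of all tested compounds plus 3 SD, cut at about 70% in these data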;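 also: 0% = DMSO with NR2E3 transfected cells and 100% = cells lacking NR2E3 construct; higher means lower luciferase signal from less NR2E3 corepressor binding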
JMJD2C inh – inhibitors of human GASC-1 (JMJD2C) demethylase | Q9H3R0 | GST-JMJD2C(1-420) H3K9me3 demethylation, DELFIA europium | inhibition, % at 2.35 µM | actives 0.069% (n = 330,000) | AID 2099;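 active = more than half of a compound's replicate wells show inhibition beyond 50%, single wells judged on their own value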;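 also: signal counts dimethyl H3K9 product captured on neutravidin plate; 0% = median of DMSO wells and 100% = 0.3 times that DMSO median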
Target sequence (Q9H3R0 1-420 limits assumed): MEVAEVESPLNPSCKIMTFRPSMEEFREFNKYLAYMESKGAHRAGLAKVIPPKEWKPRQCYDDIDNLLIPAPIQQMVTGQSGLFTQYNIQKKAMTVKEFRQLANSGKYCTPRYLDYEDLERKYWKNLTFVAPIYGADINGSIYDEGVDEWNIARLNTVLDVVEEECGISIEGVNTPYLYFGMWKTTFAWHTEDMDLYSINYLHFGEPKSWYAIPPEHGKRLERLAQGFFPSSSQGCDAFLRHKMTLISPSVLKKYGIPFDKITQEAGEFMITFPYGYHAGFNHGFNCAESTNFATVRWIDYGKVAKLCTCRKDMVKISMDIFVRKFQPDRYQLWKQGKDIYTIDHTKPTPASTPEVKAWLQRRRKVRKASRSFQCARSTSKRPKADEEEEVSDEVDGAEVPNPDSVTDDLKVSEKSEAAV
ADAM17 inh – inhibits human ADAM17; P78536; recombinant ADAM17, EDANS/DABCYL FRET peptide cleavage; inhibition, % at 6.95 µM; actives 0.83% (n = 370,000);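 active = inhibition above the mean of compounds lying between control limits plus 3 SD, set per campaign, cut at about 8.5% in these data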;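 also: 0% = DMSO-only wells as the low control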
NR2E3 ag-2 – agonists of human nuclear receptor NR2E3; GST-NR2E3/biotin-RetCOR TR-FRET, 1536-well; inhibition of corepressor binding, % at 4.78 µM; actives 0.12% (n = 320,000);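 active = percent inhibition above the cutoff of mean plus 3 SD of all tested compounds, set per screening campaign, cut at about 20% in these data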;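 also: 0% = DMSO wells and 100% = biotin wells as full block of FRET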
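Assay system: NR2E3–RetCOR corepressor complex. Quantity: 1.35 nM GST-NR2E3. Buffer or medium: pH 7.5 Tris-based buffer. Reagent: biotinylated RetCOR corepressor at 7 nM final. Schedule: 5 h at 4 °C. Detection: TR-FRET, emission read at 617 and 671 nm. Replicates: one well per compound, singlicate testing.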
ADAM10 confirm – confirmation of inhibitors of human ADAM10. shares compounds with ADAM10 inh. ADAM10 QFRET peptide cleavage, EDANS fluorescence. inhibition, % at 6.95 µM. actives 1% (n = 2,100);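 active = inhibition above about 20% chosen separately for each screening run, limit read from the data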;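 also: 0% = DMSO wells and 100% = marimastat wells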
ADAM17 ctr – ADAM17 inhibition, counter-screen for ADAM10 exosite hits | shares compounds with ADAM10 inh | ADAM17 QFRET peptide cleavage, EDANS fluorescence | inhibition, % at 6.95 µM | actives 0.5% (n = 2,100);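 active = mean triplicate inhibition above the solvent-only control wells' mean plus 3 SD, cut at about 12% in these data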;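 also: 0% = DMSO wells and 100% = marimastat wells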
* = called active by the depositor; i = inactive; · = no result given.

SMILES	KLK7 zymogen act	ADAM10 inh	NR2E3 ag-1	JMJD2C inh	ADAM17 inh	NR2E3 ag-2	ADAM10 confirm	ADAM17 ctr
Clc1ccccc1CSc1nncn1NC/C=C/c1ccccc1	0.2	20.0*	-6.4	40.3	8.3	1.1	0.3	0.3
O=[N+]([O-])c1ccc(N=Nc2ccc(O)c3ccccc23)cc1	·	·	-26.0	·	·	·	·	·
CCC(=O)OCC(=O)[C@@]1(OC(=O)CC)[C@@H](C)C[C@H]2[C@@H]3CCC4=CC(=O)C=C[C@]4(C)[C@@]3(Cl)[C@@H](O)C[C@@]21C	0.2	21.0*	4.4	-1.4	6.4	-0.5	1.3	0.3
CCOc1ccccc1NC(=S)N1C2CCC1CC(NC(=O)NC13CC4CC(CC(C4)C1)C3)C2 (stereo not drawn)	0.0	33.4*	-4.9	-3.8	-5.5	0.9	0.8	-0.3
COc1ccccc1CC(=O)N(CCC1=CCCCC1)c1c(N)n(Cc2ccccc2)c(=O)[nH]c1=O	0.4	-5.4	-13.1	4.6	1.5	-1.4	·	·
Cc1noc(C)c1NC(=O)N(C)C[C@H]1OCc2cn(nn2)CCCC(=O)N([C@@H](C)CO)C[C@@H]1C	-0.6	-0.7	-60.9	·	-1.9	·	·	·
COC(=O)C1CN(C2CCCC2)CCS(=O)(=O)N1Cc1cn(Cc2ccc(OC)cc2)nn1 (stereo not drawn)	0.0	2.4	·	·	-1.9	·	·	·
Cc1c(C2(O)CCCCC2)[nH]c2ccc(C(F)(F)F)cc12	0.0	20.2*	-2.8	-9.9	8.5	·	5.8	2.3
COc1ccc(S(=O)(=O)N(CC(=O)Nc2ccc(S(=O)(=O)N3CCOCC3)cc2)c2ccccc2)cc1	-0.1	23.6*	2.5	-1.3	7.6	1.0	2.4	1.0
COc1ccc(-n2c(=S)[nH]c3cc(C(=O)NCc4ccc(F)cc4)ccc3c2=O)c(OC)c1	-0.5	23.2*	-21.4	-2.3	6.2	0.5	0.7	0.6
Cn1c(=O)c(C(=O)NNC(=O)c2ccccc2Br)c(O)c2ccccc21	0.0	19.8*	-48.0	-3.7	4.5	6.1	8.0	3.8
Cc1ccc(-n2nc3c(=O)n(CCCC(=O)NCc4ccc(F)cc4)nc(C)c3c2C)cc1	0.0	-9.1	25.6	-3.3	-1.0	-1.9	·	·
COc1cccc(OCc2cc(C(=O)NC3CCOCC3)no2)c1	-0.2	8.5	-89.5	-6.1	-0.8	1.4	·	·
OC(CC1CC12c1ccccc1-c1ncccc12)(c1ccccc1)c1ccccc1 (stereo not drawn)	-0.4	23.7*	-8.7	-0.5	4.0	1.1	6.9	2.1
CCOC(=O)[C@]12CCCC=C1N(Cc1cccc3ccccc13)C(=O)[C@H](CC(=O)N1CCCC1)C2	0.2	-5.4	-8.7	·	-3.1	·	·	·
CC(C)C[C@H](NC(=O)c1nc[nH]c1C(=O)NCc1ccccc1)C(=O)OC(C)(C)C	0.1	21.8*	-6.4	1.3	8.3	0.8	5.1	1.3
Cc1ccc(OCCNC(=O)c2cccc(S(=O)(=O)NCc3ccccc3)c2)cc1	0.8	20.6*	-24.6	·	2.8	·	1.5	0.1
CCOC(=O)c1c(C)oc2ccc(NS(=O)(=O)c3ccc4c5c(cccc35)C(=O)N4)cc12	2.6	-10.7	26.0	i	-5.0	2.7	·	·
COc1cccc(OCCn2cccc2/C=C2/C(=N)N3OC(C)=CC3=NC2=O)c1	-0.7	-2.2	0.9	-45.2	-0.6	-1.1	·	·
Cc1ccc(NC(=S)Nc2ccc(F)cc2)c(C)c1	-0.1	20.8*	-7.1	14.0	0.3	1.2	-0.1	0.1
COc1ccc(N2CCN(C(=S)Nc3ccc(C)cc3C)CC2)cc1	0.3	20.5*	14.2	-3.4	4.5	2.4	0.4	-0.1
CN(Cc1ccccc1)S(=O)(=O)c1ccc(NC(=O)C2CCCCC2C(=O)O)cc1 (stereo not drawn)	-0.3	-16.3	-2.0	5.8	-4.1	·	·	·
CCc1nc(Nc2ccc3c(c2)OCCO3)c2oc3ccccc3c2n1	2.4	-47.1	-16.8	-1.0	-8.0	5.0	·	·
Cc1cc(S(=O)(=O)N(Cc2ccc(C(C)C)cc2)CC2CCCO2)ccc1-n1cnnn1 (stereo not drawn)	-0.2	23.8*	-24.1	2.7	5.0	2.3	5.2	1.2
COc1ccc(C(=O)C(C)OC(=O)C2CC3CCCC(C2)C3=O)cc1 (stereo not drawn)	0.2	-1.8	6.3	·	-3.2	·	·	·
SMILES	KLK7 zymogen act	ADAM10 inh	NR2E3 ag-1	JMJD2C inh	ADAM17 inh	NR2E3 ag-2	ADAM10 confirm	ADAM17 ctr
O=C(Cn1ncc2c1-c1ccccc1OC2)Nc1ccc(S(=O)(=O)N2CCCCC2)cc1	0.5	22.4*	-11.4	·	10.1*	4.0	7.5	2.1
C/C(=N\OCC(=O)Nc1ccc(OC(F)(F)F)cc1)c1ccc2c(c1)OCCO2	-0.1	19.9*	4.5	-1.7	7.4	-2.9	8.2	2.2
Cc1ccc(N2CCN(CC(O)COc3cccc4ccccc34)CC2)cc1 (stereo not drawn)	-0.2	20.4*	-1.6	5.6	4.0	-0.6	4.8	0.4
Cc1cccc(NC(=O)NCCCN2CCN(c3ccc(F)cc3)CC2)c1	-0.1	2.7	·	·	0.4	·	·	·
O=S(=O)(c1ccccc1)n1cc(-c2cccc3nccn23)c2ccccc21	0.7	-29.7	-14.6	·	-4.6	·	·	·
C[C@]12CC[C@H](O)CC1=CCC1C2CC[C@@]2(C)C1CC[C@@H]2NCc1ccccc1 (stereo partly drawn)	0.3	-19.7	13.4	·	-0.2	·	·	·
O=C(CSc1nnc(-c2ccncc2)n1Cc1ccco1)Nc1nccs1	-0.6	-6.2	-9.3	1.2	-2.4	-0.8	·	·
O=C(O)c1ccc(N/N=C/c2ccncc2)cc1	-1.1	-2.1	-38.8	-4.4	0.5	-2.5	·	·
CC(C)C[C@H](NC(=O)c1[nH]cnc1C(=O)N[C@@H](C)c1ccccc1)C(=O)OC(C)(C)C	0.1	24.0*	-33.9	-1.3	8.3	1.0	3.6	2.3
CCc1ccccc1NC(=O)CSc1nc2cc(C(=O)NCC3CCCO3)ccc2c(=O)n1CC1CCCO1 (stereo not drawn)	-0.5	-13.5	-14.8	·	-9.4	·	·	·
